# Results from ChEMBL document CHEMBL1124241, “Arylformamidines with antinociceptive properties” (1988).
# Experiments:
# Assay type in all cases: functional
# Mus musculus [1] = species: Mus musculus; assay: Analgesic activity was determined in mouse writhing test
# Procedure, shortened: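 Mice received test compound sc; 30 min later 0.2 mL of 0.08 N HCl was given ip. Animals were watched for 15 min for absence of abdominal stretching (writhing). Activity was expressed as ED50 in mg/kg.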
# Mus musculus [2] = assay: Analgesic activity was determined in mouse tail flick writhing test by intraperitoneal administration of 0.2 mL of 0.08 N HCl 30 min after the subcutaneous injection of the compound
# Mus musculus [3] = assay: Analgesic activity was determined in mouse pinch writhing test by intraperitoneal administration of 0.2 mL of 0.08 N HCl 30 min after the subcutaneous injection of the compound
# Rattus norvegicus [4] = assay: Hypotensive activity in the rat as change in blood pressure (mmHg) at 24 hr after of 50 mg/kg oral dose of the compound; Bradycardia
# Procedure, shortened: (§1)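 Conscious restrained female Sprague-Dawley rats fitted with chronic indwelling aortic cannulas exteriorized at the nape. Towel restraint kept sympathetic tone high. Blood pressure was recorded directly by transducer and polygraph at 4 and 24 h after oral dosing in carboxymethylcellulose vehicle at 10 mL/kg. A change of ±5 mmHg was taken as not significant.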
# Rattus norvegicus [5] = assay: Hypotensive activity in the rat as change in blood pressure (mmHg) at 4 hr after a 50 mg/kg oral dose of the compound; procedure, shortened: as §1
# Rattus norvegicus [6] = assay: Hypotensive activity in the rat as change in blood pressure (mmHg) at 24 hr after of 50 mg/kg oral dose of the compound; procedure, shortened: as §1
# Mus musculus [7] = assay: Analgesic activity was determined in mouse writhing test by intraperitoneal administration of 0.2 mL of 0.08 N HCl 30 min after the subcutaneous injection of the compound(expt.2); conditions: 0.5 h
Compound,ED50 (Mus musculus [1]; Mus musculus),BP (Rattus norvegicus [5]),other results
C/N=C\Nc1c(C)cc(C)cc1C,0.11 mg/kg,–,–
C/N=C\Nc1cccc(Cl)c1Cl,0.8 mg/kg,–,–
Cc1cc(C(O)c2ccc(Cl)cc2)cc(C)c1/N=C/N(C)C (centres undefined),> 50 mg/kg,–,–
CC(=O)OC(C)c1cc(C)c(/N=C/N(C)C)c(C)c1 (centres undefined),> 30 mg/kg,–,–
C/N=C\Nc1ccccc1Cl,35 mg/kg,–,–
Cc1cc(C(C)O)cc(C)c1/N=C/N(C)C (centres undefined),40 mg/kg,–,–
CCOC(=O)C(C)c1cc(C)c(/N=C/N(C)C)c(C)c1 (centres undefined),> 50 mg/kg,–,ED50 (Mus musculus [2]): 18 mg/kg; ED50 (Mus musculus [3]): 22 mg/kg; ED50 (Mus musculus [1]): 8 mg/kg
Cc1cc(C(O)c2ccc(Cl)c(Cl)c2)cc(C)c1/N=C/N(C)C (centres undefined),> 50 mg/kg,–,–
C/N=C\Nc1c(Cl)cccc1Cl.Cl,4.4 mg/kg,-21 mmHg,BP (Rattus norvegicus [4]): -13 mmHg
C/N=C\Nc1ccc(Cl)cc1Cl,> 50 mg/kg,–,–
Cc1ccc(/N=C/N(C)C)c(C)c1.Cl,0.1 mg/kg,–,–
CCOC(=O)C(C)(O)c1cc(C)c(/N=C/N(C)C)c(C)c1 (centres undefined),> 50 mg/kg,–,–
CCOC(=O)C(C)(OC(C)=O)c1cc(C)c(/N=C/N(C)C)c(C)c1 (centres undefined),> 50 mg/kg,–,–
C/N=C\Nc1cc(Cl)ccc1Cl.Cl,> 50 mg/kg,3 mmHg,BP (Rattus norvegicus [6]): 5 mmHg
Cc1cccnc1/N=C/N(C)C.Cl,> 50 mg/kg,8 mmHg,BP (Rattus norvegicus [6]): 9 mmHg
C/N=C\Nc1ccc(C)cc1C.Cl,0.02 mg/kg,-10 mmHg,BP (Rattus norvegicus [4]): -19 mmHg
CN(C)/C=N/c1cc(Cl)ccc1Cl.Cl,> 50 mg/kg,-5 mmHg,BP (Rattus norvegicus [6]): -4 mmHg
Cc1cccc(C)c1/N=C/N(C)C.Cl,0.1 mg/kg,-15 mmHg,BP (Rattus norvegicus [6]): -21 mmHg
CCOC(=O)c1cc(C)c(/N=C/N(C)C)c(C)c1.Cl,> 50 mg/kg,–,–
CN(C)/C=N/c1c(Cl)cccc1Cl.Cl,3 mg/kg,-24 mmHg,BP (Rattus norvegicus [4]): -4 mmHg
C/N=C\Nc1ccc(Cl)c(Cl)c1.Cl,> 50 mg/kg,0 mmHg,BP (Rattus norvegicus [6]): -3 mmHg
Cc1cc(C)c(/N=C/N(C)C)c(C)c1.Cl,0.4 mg/kg,-10 mmHg,ED50 (Mus musculus [7]): 0.37 mg/kg; BP (Rattus norvegicus [6]): 2 mmHg
CN(C)/C=N/c1ccc(Cl)c(Cl)c1.Cl,> 50 mg/kg,0 mmHg,BP (Rattus norvegicus [6]): 2 mmHg
Clc1cccc(Cl)c1NC1=NCCN1 [CLONIDINE],0.02 mg/kg,-29 mmHg,–
